# The source made the active and inactive calls. The rule behind the calls is not given here.
# Legend:
# Format in all cases: functional
# Candida albicans [1] = experiment: Antifungal activity against Candida albicans SC5314 after 48 hrs by broth microdilution method; details: SC5314, 48 h
# In short: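 C. albicans SC5314 grown overnight, then set at (2−5) × 10^3 cells/mL in RPMI 1640. Compounds added at final 2 to 128 μg/mL, 35 °C for 48 h, following CLSI M27A3. OD600 read on a plate reader. MIC taken as the concentration giving 80% growth reduction.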
# Candida albicans [2] = experiment: Induction of disruption of plasma membrane integrity in Candida albicans assessed as decrease in fluorescence intensity after 3 hrs by DPH-staining based spectrofluorophotometric analysis
# In short: (§1)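 Cells at 1 × 10^6/mL in YPD treated 3 h (0, 4, 8, 16, 32 μg/mL; amphotericin B 8 μg/mL as positive control). Fixed in 0.37% formaldehyde 30 min, washed in PBS, freeze-thawed in liquid nitrogen. Stained with 1 μM DPH 45 min at 30 °C, washed. Fluorescence read at ex 350/em 450 nm and expressed as relative fluorescence. Means ± SD.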
# Candida albicans [3] = experiment: Fungicidal activity against Candida albicans SC5314 at 16 ug/ml up to 12 hrs by YPD-based colony counting method
# In short: (§2)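 Overnight SC5314 cells washed and resuspended at 1 × 10^6 cells/mL in MOPS-buffered RPMI 1640. Compound added at final 8, 16 and 32 μg/mL, shaken at 30 °C. Aliquots taken at 0, 0.5, 1, 2, 3, 4, 5, 6, 7, 8 and 12 h, washed, diluted and plated on YPD agar for viable colony counts. Means ± SD.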
# Candida albicans [4] = experiment: Induction of disruption of plasma membrane integrity in Candida albicans assessed as increase in fluorescence intensity after 3 hrs by propidium iodide-staining based FACS analysis
# In short: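 Log-phase C. albicans harvested and suspended in RPMI 1640, then treated 3 h at 30 °C (amphotericin B 8 μg/mL as positive control). Stained with 5 μM propidium iodide for 30 min at room temperature. Cell fluorescence measured by flow cytometry.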
# Candida albicans [5] = experiment: Fungicidal activity against Candida albicans SC5314 at 32 ug/ml up to 2 hrs by YPD-based colony counting method; in short: as §2
# Candida albicans [6] = experiment: Induction of disruption of plasma membrane integrity in Candida albicans assessed as decrease in fluorescence intensity at 8 ug/ml after 3 hrs by DPH-staining based spectrofluorophotometric analysis; in short: as §1
MIC80 (Candida albicans [1]) [mg/L],SMILES,further results
> 128,COC1(OC)C2C(=O)C=C(c3ccccc3)C1(O)Oc1ccc(O)cc12 (stereo not drawn),
> 128,Oc1cc(-c2ccccc2)c(O)c2c1-c1ccccc1CO2,
64,COc1c(O)c(-c2ccccc2)cc(O)c1-c1cc(O)ccc1O,
8,COC1=C(c2ccc(O)cc2)C(=O)C=C(c2ccccc2)C1=O,
> 128,COC1=C(c2ccccc2)C(=O)C=C(c2ccccc2)C1=O [BETULINAN C],
> 128,COc1c(O)c(-c2ccccc2)cc(O)c1-c1ccccc1,
> 128,COC1=C(c2ccccc2)C(=O)c2oc3ccccc3c2C1=O,
8,COC1=C(c2ccccc2O)C(=O)C=C(c2ccccc2)C1=O,Activity (Candida albicans [2]): Dose-dependent effect; Activity (Candida albicans [3]): 99.8%; Activity (Candida albicans [4]): Dose-dependent effect; Activity (Candida albicans [5]): Active
> 128,COC12Oc3ccc(O)cc3C1(O)C(=O)C=C(c1ccccc1)C2=O (stereo not drawn),
> 128,O=C1C=C(c2ccccc2)C(=O)C2=C1c1ccccc1CO2,
> 128,COC1=C(c2ccccc2)C(=O)C2=C(C1=O)c1ccccc1CO2 [BETULINAN B],
64,COC1=C(c2cc(O)ccc2O)C(=O)C=C(c2ccccc2)C1=O,
,C[C@@H]1[C@H](O)[C@@H](C)/C=C/C=C/C=C/C=C/C=C/C=C/C=C/[C@H](O[C@@H]2O[C@H](C)[C@@H](O)[C@H](N)[C@@H]2O)C[C@@H]2O[C@](O)(C[C@@H](O)C[C@@H](O)[C@H](O)CC[C@@H](O)C[C@@H](O)CC(=O)O[C@H]1C)C[C@H](O)[C@H]2C(=O)O,Activity (Candida albicans [6]): Active
16,COc1c(O)c(-c2ccccc2)cc(O)c1-c1ccc(O)cc1,

# Source: ChEMBL document CHEMBL3871273, “p-Terphenyl Derivatives from the Endolichenic Fungus Floricola striata” (2016)
